{"source": "ChEMBL document CHEMBL5370613", "about": "“Phenyl dialkynylcarbinols, a Bioinspired Series of Synthetic Antitumor Acetylenic Lipids” (J Med Chem, 2023)", "key": {"[1]": {"experiment": "Tmax in female CD-1 mouse at 5 mg/kg, po measured for 480 mins by LC-MS/MS analysis", "type": "ADME, organism-based", "conditions": "in vivo", "how_it_was_run": "(§1)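 Female (IP, SC, PO) or male (PO) CD-1 mice received 5 mg/kg in 10% Kolliphor EL vehicle, 3 mice per time point. Plasma was sampled at 5, 15, 30, 60, 120, 360 and 480 min, acetonitrile-extracted and quantified by LC-MS/MS against a calibration in extracted plasma. Tmax was the time of the observed maximum concentration.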"}, "[2]": {"experiment": "Tmax in female CD-1 mouse at 5 mg/kg, ip measured for 480 mins by LC-MS/MS analysis", "type": "ADME, organism-based", "conditions": "in vivo", "how_it_was_run": "as §1"}, "U2OS": {"tested_on": "U2OS", "experiment": "Cytotoxicity against human U2OS cells with HSD17B11 knockout complemented with HSD17B13-GFP assessed as cell viability at 1 uM incubated for 72 hrs by SRB assay relative to control", "type": "functional", "conditions": "read-out: Activity", "how_it_was_run": "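U2OS HSD17B11-KO cells stably complemented with GFP, HSD17B11-GFP or HSD17B13-GFP, exposed to 1 μM compound for 72 h in complete medium; viability read by SRB assay, in three independent experiments.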"}, "[3]": {"experiment": "Resistance index, ratio of IC50 for HSD17B11 knockout human U2OS cells to IC50 for human U2OS cells harboring wild type HSD17B11", "type": "functional", "how_it_was_run": "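Wild-type and CRISPR HSD17B11-knockout U2OS cells were grown in DMEM/10% FBS at 37 °C. Viability was read by sulforhodamine B on exponentially growing cells, duplicate points, ≥3 independent experiments, with four-parameter logistic IC50. The index is the knockout IC50 divided by the wild-type IC50.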"}}}
{"smiles": "C#C[C@H](O)C#Cc1ccc(CCCCCCCC)cc1", "values": [{"measurement": "Tmax", "setting": "[1]", "result": 5, "unit": "min"}, {"measurement": "Tmax", "setting": "[2]", "result": 5, "unit": "min"}, {"measurement": "viability at 1 µM", "setting": "U2OS", "result": 0, "unit": "%"}, {"measurement": "Ratio IC50", "setting": "[3]", "result": 214}]}
